GPR7 antag = human neuropeptides B/W receptor 1 antagonism | P48145 | GPR7-expressing cells, fluorescence antagonist assay | inhibition, % at 4.4 µM | 290,000 tested, 1.1% active; in the data active = inhibition above about 16%, passing the limit was not always enough;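 also: cells stimulated with the agonist NPW; 0% = agonist with vehicle and 100% = vehicle without agonist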
Target sequence (P48145 whole entry, looked up): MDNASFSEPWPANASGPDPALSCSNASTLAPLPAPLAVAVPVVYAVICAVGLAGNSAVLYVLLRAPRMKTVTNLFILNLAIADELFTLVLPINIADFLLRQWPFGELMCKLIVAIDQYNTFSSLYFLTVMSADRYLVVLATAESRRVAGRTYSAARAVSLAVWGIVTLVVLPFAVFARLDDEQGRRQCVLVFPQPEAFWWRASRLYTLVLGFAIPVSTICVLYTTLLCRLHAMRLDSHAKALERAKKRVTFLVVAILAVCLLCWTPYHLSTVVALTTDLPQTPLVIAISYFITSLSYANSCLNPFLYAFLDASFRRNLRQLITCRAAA
EBNA-1 inhibitor = blocks EBNA-1 binding to DNA. EBNA-1 DNA binding, fluorescence polarization. inhibition, % at 14.8 µM. 300,000 tested, 0.34% active; in the data active = inhibition above about 28%
EBV gp42 block = EBV gp42 inhibition | Fluorescence polarization binding assay, mP read-out | inhibition, % (tested at 21.74 µM) | 220,000 tested, 0.42% active | AID 1085; in the data active = inhibition above about 50%
NS3 helicase inh = inhibitors of Hepatitis C virus NS3 helicase; inhibition, % at 10.9 µM; NS3 helicase DNA unwinding, Cy5 molecular beacon fluorescence; 290,000 tested, 0.56% active;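 active = inhibition above the mean of all tested compounds plus 3 SD, set per campaign, cut at about 35% in these data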;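 also: 0% = DMSO wells and 100% = thioflavine S control wells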
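Assay system – hepatitis C virus NS3 helicase domain fragment enzyme · Buffer or medium – MOPS pH 6.5, MgCl2, DTT, Tween20, BSA · Reagent – Cy5/quencher beacon DNA duplex and ATP to start · Compound – single 10.9 µM dose · Timing – 1 h at 25 °C · Technique – Cy5 beacon fluorescence read at start and 1 h · Measure – % inhibition of unwinding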
HCV core dimer = HCV core protein dimerization inhibition. 300,000 tested, 0.33% active. TR-FRET GST/Flag-core106 dimerization, 1536-well. inhibition, % at 5 µM. AID 1899;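 active = inhibition above the mean of all tested compounds plus 3 SD, set per screening campaign, cut at about 45% in these data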
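Material: GST/Flag-tagged HCV core106 proteins. Incubation: 4 h, 22.5 °C incubation. Read-out basis: inhibition (%) from 671 over 617 nm ratio. Measured by: TR-FRET, excitation 340 nm, emission 617 and 671 nm.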
ZTA DNA inh = blocks Epstein-Barr virus ZTA, an EBNA-1 counter-screen. ZTA-DNA binding, fluorescence polarization. inhibition, % at 11 µM. 320,000 tested, 0.15% active. AID 2234; in the data active = inhibition above about 33%
Numbers without * were called inactive; nt = no result shown. A selection: hits, their analogues and other compounds. The true share with any hit is near 2.3%.

SMILES | GPR7 antag | EBNA-1 inhibitor | EBV gp42 block | NS3 helicase inh | HCV core dimer | ZTA DNA inh
Cc1cc(=O)oc2c3c4c(cc12)OCCN4CCC3 | -8 | 2 | 65* | -3 | 8 | 1
Cc1cc(-c2csc(NC(=O)c3ccc(=O)n(C)n3)n2)c(C)n1CC1CCCO1 (centres undefined) | 0 | -1 | -7 | 18 | 53* | 0
CC(=O)c1ccc(N2CCN(C(=S)Nc3cc(C)ccc3C)CC2)cc1 | -4 | 6 | -15 | 3 | 4 | -5
c1ccc(-c2ccc3c(c2)c2c4n3CCN=C4CCC2)cc1 | 5 | -2 | -11 | -28 | -1 | -6
Cc1cc(C)cc(-n2ccnc2SCC(=O)O)c1 | 30* | -4 | -10 | 0 | -1 | -6
CS(=O)(=O)N(CC(=O)N1CCN(Cc2ccccc2)CC1)Cc1ccccc1 | 16* | 12 | -20 | -2 | -1 | 16
Cc1cc(OC(=O)c2cccc(Br)c2)c([N+](=O)[O-])c(=O)[nH]1 | -6 | -6 | nt | 4 | 1 | 5
COCCN(C(=O)COC(=O)c1cc(C)oc1C)c1c(N)n(Cc2ccccc2)c(=O)[nH]c1=O | nt | 6 | nt | nt | 1 | 11
CC(NC(=O)Cc1ccc(F)cc1)c1ccccc1 (centres undefined) | -11 | 6 | 1 | -5 | -2 | -8
c1ccc(CCc2nn3c(Cn4nnc5ccccc54)nnc3s2)cc1 | 2 | 0 | -16 | 5 | 16 | -16
CCC(C(=O)Nc1cccnc1)c1ccccc1 (centres undefined) | 1 | -1 | nt | -3 | -1 | 4
O=C(CC1N=C(Cc2ccccc2)NNC1=O)N/N=C/c1ccc([N+](=O)[O-])cc1 (centres undefined) | -5 | 5 | -23 | -6 | 3 | 6
Cc1cc(Cl)n2nc(C)c(-c3ccc(Cl)cc3)c2n1 | 33* | 5 | 4 | -4 | 0 | 10
CCOCCCNc1nc2c(C)cccn2c(=O)c1/C=C1\SC(=S)N(CC(C)C)C1=O | 1 | -8 | 104* | 5 | 0 | -23
CN(C)S(=O)(=O)c1ccc(Cl)c(C(=O)OCC(=O)NNC(=O)c2cccs2)c1 | nt | nt | nt | nt | nt | 6
COc1ccc(Cl)cc1N1C(=O)C2CCCN2C1c1ccc(F)c(F)c1 (centres undefined) | 16* | 13 | -12 | 4 | 4 | -11
Cc1onc(-c2ccccc2Cl)c1C(=O)N1CCN(C)CC1 | 1 | -2 | nt | -3 | 2 | -12
O=C(Nc1nc(-c2ccccc2)cs1)C1CCCN(S(=O)(=O)c2cccc([N+](=O)[O-])c2)C1 (centres undefined) | -4 | -10 | 0 | -2 | 46* | -6
Cc1cccc(Nc2ncnc3nc[nH]c23)c1 | 19* | 3 | -7 | 0 | -2 | -1
Cc1ccccc1N1C(=O)c2cccc3c(N(C)CCO)ccc(c23)C1=O | -2 | -8 | 126* | -6 | -3 | 10
Cc1ccc(CSc2cc(C)[nH]c(=O)n2)cc1 | 2 | 4 | nt | 24 | 53* | -5
Cc1cc(=O)oc(C)c1C(=O)Nc1ccc2ncccc2c1 | -12 | 2 | 72* | -3 | 0 | 16
COC(=O)c1c(C(=O)OC)c2ccccn2c1C(=O)c1ccccc1 | -10 | -9 | nt | -6 | 5 | -6
COc1cccc(CNS(=O)(=O)c2ccc(S(=O)(=O)NC3CC3)cc2)c1 | 0 | 13 | nt | 4 | 5 | 5
CCCc1n[nH]c(=S)n1Cc1ccco1 | -7 | 2 | -10 | 11 | -1 | 10
N#Cc1c(NC(=O)CCN2C(=O)c3ccccc3C2=O)oc(-c2ccccc2)c1-c1ccccc1 | -6 | 13 | -6 | -18 | 24 | -3
CC(C)CCSc1nc(N)c(C#N)cc1C#N | -14 | -7 | -8 | 0 | 64* | 4
Cc1ccc(C2=N/C(=C\c3c(C)nn(-c4ccccc4)c3N3CCCC3)C(=O)O2)cc1 | -3 | 8 | 93* | 1 | 3 | -5
COc1ccc(-c2nc(N)nc(C)c2Oc2ccccc2Br)c(O)c1 | -13 | 6 | 18 | -22 | 3 | 11
CCOC(=O)c1c(C)oc2ccc(O)c(CN(C)C)c12 | -2 | 8 | -12 | 3 | -3 | -12
